pIC50: −log10 of the molar value. Active and inactive are the calls of the source. No cut-off for these calls is given here.
Assays:
[1] = system: SF-295; test: Effect on morphology of human SF295 cells assessed as induction of ruffled F-actin at 10 uM after 24 hrs using DAPI staining by multi-photon microscopy; format: functional, cell-based
In short: (§1)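 Cells grown on sterile coverslips to 65% confluency, then treated. Then fixed in 3.7% formaldehyde for 15 min, permeabilized in 0.2% Triton X-100 for 4 min, blocked in 1% BSA for 30 min and stained 20 min with phalloidin for F-actin. Mounted in DAPI-containing medium, imaged by multi-photon microscopy. SF-295 kept in RPMI 1640; A549 in F-12; both with 10% FCS.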

[2] = system: A549; test: Effect on morphology in human A549 cells assessed as induction of ruffled F-actin at 10 uM after 24 hrs using DAPI staining by multi-photon microscopy; format: functional, cell-based; in short: as §1
[3] = system: SNB-75; test: Cytotoxicity against human SNB75 cells after 44 hrs by MTT assay; format: functional; conditions: SNB-75, 44 h
[4] = system: SF-295; test: Cytotoxicity against human SF295 cells after 44 hrs by MTT assay; format: functional, cell-based; conditions: SF-295, 44 h
In short: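 SF-295 glioblastoma cells grown in RPMI 1640 with 10% fetal calf serum and pen-strep at 37 °C, 5% CO2. Plated in 24-well plates and dosed at 65% confluency. Thiazolyl blue tetrazolium added 44 h after treatment. At 48 h, HCl/Triton X-100/isopropanol solubiliser added, then overnight at 37 °C with gentle agitation. Absorbance read at 540 nm, 630 nm reference.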

[5] = system: SF-539; test: Cytotoxicity against human SF539 cells after 44 hrs by MTT assay; format: functional; conditions: SF-539, 44 h
[6] = system: SF-295; test: Inhibition of ROCK in human SF295 cells assessed as change in morphology at 10 uM after 24 hrs using DAPI staining by multi-photon microscopy; format: cell-based; in short: as §1
[7] = system: SF-295; test: Effect on morphology of human SF295 cells at 500 nM after 48 hrs using DAPI staining by multi-photon microscopy; format: functional, cell-based; in short: as §1
[8] = system: SF-295; test: Effect on morphology of human SF295 cells at 500 nM after 24 hrs using DAPI staining by multi-photon microscopy; format: functional, cell-based; in short: as §1
[9] = system: A549; test: Effect on morphology of human A549 cells at 500 nM after 48 hrs using DAPI staining by multi-photon microscopy; format: functional, cell-based; in short: as §1
[10] = system: A549; test: Effect on morphology of human A549 cells at 500 nM after 24 hrs using DAPI staining by multi-photon microscopy; format: functional, cell-based; in short: as §1
[11] = system: A549; test: Cytotoxicity against human A549 cells after 44 hrs by MTT assay; format: functional, cell-based
In short: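 A549 cells in F-12 medium with 10% fetal calf serum and pen-strep, 37 °C, 5% CO2, treated in 24-well plates at 65% confluency. MTT added 44 h after treatment; at 48 h, solubilizer (HCl, Triton X-100, isopropanol) added, overnight at 37 °C with gentle agitation. Absorbance read at 540 nm with 630 nm reference.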

[12] = system: SF-295; test: Effect on cytosolic localization in human SF295 cells assessed as increase in fluorescence intensity at 100 nM by fluorescence microscopy; format: functional, cell-based
In short: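 SF-295 cells on sterile coverslips at 65% confluency, treated for varied intervals across a concentration range. Washed three times in complete medium to remove compound, mounted right away, and live compound fluorescence imaged by multi-photon microscopy against untreated-cell autofluorescence.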

With `C[C@@H](N)[C@H]1CC[C@H](C(=O)Nc2ccncc2)CC1` the Activity [1] was “Active” and the Activity [2] was “Active”.

`CC(C)=CCC/C(C)=C/Cc1c(O)cc(/C=C/c2cc(O)c3c(c2)C[C@@H]2C(C)(C)[C@H](O)[C@H](O)C[C@@]2(C)O3)cc1O` [SCHWEINFURTHIN A] showed a GI50 [3] of 15 nM, a GI50 [4] of 11 nM and a GI50 [5] of 10 nM.

With `COc1cc(/C=C/c2cc(O)c(C/C=C(\C)CCC=C(C)C)c(O)c2)cc2c1O[C@]1(C)CC[C@@H](O)C(C)(C)[C@H]1C2` the Activity [6] was “Active”.

With `COc1cc(/C=C/c2cc(O)c(/C=C/c3cccc(O)c3)c(O)c2)cc2c1O[C@]1(C)CC[C@@H](O)C(C)(C)[C@H]1C2` the Activity [7] was “Active”, the Activity [8] was “inactive” and the Activity [9] was “inactive”. The Activity [10] was “inactive”, the Activity [6] was “Active” and the Activity [11] was “Active”. For the same compound, the pIC50 [4] was 6.10 and the Activity [12] was “Active”.
